Assay outcomes: PubChem BioAssay, The Scripps Research Institute Molecular Screening Center
Only some compounds are listed: those with a hit (about 4.6% of all), similar ones and a draw of the others.
TAAR1 antag: antagonists of human TAAR1. Q96RJ0. CHO RD-HGA16 TAAR1, Fluo-8 calcium fluorescence, antagonist. inhibition, % at 3 µM. hit rate 1.5% among 360,000. AID 624466;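 active means inhibition above a per-plate cutoff, the mean inhibition of test compounds on that plate plus 3 SD, cut at about 49% in these data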;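 further: 0% = DMSO plus EC80 beta-PEA response and 100% = DMSO alone without agonist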
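Test system: hTAAR1-expressing CHO RD-HGA16 cells, Gα16-coupled; Probe or stimulus: EC80 β-phenethylamine stimulus; Compound dosing: single nominal final test compound concentration of 3 µM; Timing: 140 s kinetic read after compound, 140 s after agonist; Signal: Fluo-8 calcium-sensitive fluorescence; Measure: % inhibition of agonist calcium response; Controls: DMSO and EC80 PEA controls.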
OX1R antag-1: OX1R (human) antagonism; O43613; OX1R-expressing cells, FRET antagonist read-out; inhibition, % at 6.6 µM; hit rate 1.8% among 330,000; AID 485270; in the data active means inhibition mostly above about 38%, no sharp cut-off; inactive means mostly below about 40%;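 further: 0% = agonist challenge alone and 100% = reference antagonist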
OX1R antag-2: blocks the human orexin 1 receptor; hit rate 0.43% among 330,000; CHO/OX1R cells, Fluo-8 calcium fluorescence, orexin A; O43613; AID 434989; inhibition, % at 5 µM;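 active means inhibition above its plate's threshold, mean inhibition of all tested compounds on the plate plus 3 SD, cut at about 37% in these data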;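 further: 0% = orexin A challenge wells and 100% = SB-334867-A antagonist wells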
CHO parental Ca: counter-screen for OX1R antagonists: effect in parental CHO cells; parental CHO-K1, ATP-induced calcium, Fluo-8 fluorescence; inhibition, % at 5.6 µM; hit rate 0.63% among 330,000;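 active means inhibition above that plate's mean sample inhibition plus 3 SD, cut at about 26% in these data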;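 further: 0% = ATP-challenged DMSO wells and 100% = DMSO wells without ATP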
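Material: parental CHO cells / Compound: single nominal dose of 5.6 µM per compound / Signal: Fluo-8 fluorescence / Replicates: singlicate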
GPR7 antag: antagonists of human GPR7 (neuropeptides B/W receptor 1) | inhibition, % at 4.4 µM | P48145 | hit rate 1.1% among 290,000 | GPR7-expressing cells, fluorescence antagonist assay; in the data active means inhibition above about 16%, passing the limit was not always enough;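 further: cells stimulated with the agonist NPW; 0% = agonist with vehicle and 100% = vehicle without agonist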
Target sequence (P48145 whole entry, looked up): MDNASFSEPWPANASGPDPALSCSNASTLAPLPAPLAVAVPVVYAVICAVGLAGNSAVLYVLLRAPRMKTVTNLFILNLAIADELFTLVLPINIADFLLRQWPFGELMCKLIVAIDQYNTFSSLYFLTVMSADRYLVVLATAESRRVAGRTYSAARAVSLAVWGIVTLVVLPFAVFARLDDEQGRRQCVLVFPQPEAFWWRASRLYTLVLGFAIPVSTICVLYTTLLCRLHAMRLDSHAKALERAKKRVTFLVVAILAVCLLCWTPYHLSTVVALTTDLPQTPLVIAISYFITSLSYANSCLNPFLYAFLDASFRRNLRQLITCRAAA
TAAR1 agonist: agonists of human TAAR1; CHO RD-HGA16 TAAR1, Fluo-8 calcium fluorescence; vehicle wells 0%, saturating PEA agonist 100%; Q96RJ0; activation, % at 3 µM; hit rate 0.99% among 360,000;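 active means activation above the mean activation of all test compounds in the run plus 3 SD, cut at about 38% in these data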
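Signal – calcium-sensitive Fluo-8 signal, excitation 470-495, emission 515-575 nm · System – RD-HGA16 (CHO) cells co-expressing Gα16 and hTAAR1 · Incubation – 17-24 h seeding, 75 min 37 °C dye, 30 min RT · Compound dosing – 3 µM single concentration · Repeats – no replicates (n 1)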
OX1R Fluo8 conf: confirmation of human orexin 1 receptor antagonists; shares compounds with OX1R antag-2; hit rate 38% among 1,100; CHO/OX1R cells, orexin A calcium Fluo-8 fluorescence; inhibition, % at 5 µM; AID 492963; in the data active means inhibition above about 29%;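 further: 0% = agonist challenge alone and 100% = reference antagonist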
CHO Ca triplic: counter-screen: parental CHO calcium response change, triplicate. shares compounds with OX1R antag-2. hit rate 9.3% among 1,100. parental CHO-K1, ATP-induced calcium, Fluo-8 fluorescence. inhibition, % at 5.6 µM;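 active means inhibition above a per-plate limit, the mean inhibition of that plate's test compounds plus 3 SD, cut at about 25% in these data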;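 further: 0% = ATP challenge with DMSO and 100% = DMSO without ATP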
OX1R HTRF conf: confirmation of human orexin 1 receptor antagonists, HTRF format; OX1R-expressing cells, HTRF antagonist assay; shares compounds with OX1R antag-1; AID 492964; hit rate 49% among 1,800; inhibition, % at 6.6 µM; in the data active means inhibition above about 55%;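 further: CHO cells expressing OX1R stimulated with orexin A at about EC80; 0% = agonist challenge alone and 100% = reference antagonist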
CHO-K1 HTRF: signal in parental CHO-K1 cells, OX1R antagonist counter-screen | shares compounds with OX1R antag-1 | HTRF counterscreen | inhibition, % at 6.6 µM | hit rate 48% among 1,800; in the data active means inhibition above about 17%;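 further: 0% = agonist challenge with vehicle and 100% = vehicle alone without agonist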
Starred values were filed as active, the others as inactive; x = not tested or not shown.

SMILES | TAAR1 antag | OX1R antag-1 | OX1R antag-2 | CHO parental Ca | GPR7 antag | TAAR1 agonist | OX1R Fluo8 conf | CHO Ca triplic | OX1R HTRF conf | CHO-K1 HTRF
CN(c1ccccc1)S(=O)(=O)c1cccc(NC(=O)COc2cccc([N+](=O)[O-])c2)c1 | 70* | 33* | 46* | 13 | x | 26 | 29 | 1 | 26 | 1
Cc1ccc(CCNC(=O)CN(c2ccc(C)cc2)S(=O)(=O)c2c(C)noc2C)cc1 | -42 | 80* | 60* | -45 | 2 | -3 | 30* | -28 | 80* | 8
CC(C)n1ncc2c(C(=O)NCC(=O)Nc3ccccc3Br)cc(C3CC3)nc21 | x | 40* | 45* | -35 | x | x | 4 | -3 | 44 | 2
CCOc1ccccc1NC(=O)c1ccccc1-c1nc(-c2ccccc2OC)no1 | 66* | 87* | 45* | 9 | 8 | 11 | 11 | -12 | 55 | 6
O=C(Nc1ccc2nc(-c3cccs3)[nH]c2c1)c1ccco1 | 10 | 24 | -4 | -10 | -9 | 3 | x | x | x | x
CNC(=O)NC(=O)C(C)OC(=O)c1c2c(nc3ccccc13)/C(=C/c1cccs1)CC2 (configuration not stated) | 29 | 66* | 52* | -21 | -9 | 3 | 92* | 0 | 93* | 9
CC1(c2ccc3c(c2)OCCO3)NC(=O)N(CC(=O)c2ccc[nH]2)C1=O (configuration not stated) | 5 | 1 | -10 | 0 | x | 7 | x | x | x | x
Cc1ccc(NC(=O)c2ccc3ccccc3n2)nc1 | -20 | 87* | 39 | -19 | -4 | 3 | 38* | -12 | 97* | -3
CCOC(=O)C(Cc1ccc(NC(=O)/C(=C\c2ccccc2)NC(=O)c2ccccc2)cc1)N1C(=O)c2ccccc2C1=O (configuration not stated) | 19 | 6 | -6 | -3 | -10 | 5 | x | x | x | x
COc1ccccc1CN1C[C@@H]2C[C@@H](c3cccc(O)c3)N3CCC[C@@]23C1=O | -10 | 21 | -21 | -21 | 15 | 2 | x | x | x | x
Cc1ccc(-c2c(C)sc(NC(=O)C3C4CCC(O4)C3C(=O)O)c2C(=O)OC(C)C)cc1 (configuration not stated) | 7 | 78* | 52* | -12 | -17 | 16 | 7 | 3 | 60* | 9
O=C(Nc1ccc2c(c1)OCCO2)c1ccc2ccccc2n1 | 1 | 107* | 28 | -18 | -1 | -1 | 22 | 3 | 87* | 14
COc1ccccc1N(C)S(=O)(=O)c1ccc(Cl)c(C(=O)OCc2c(C)noc2C)c1 | 38 | 54* | 26 | -4 | -4 | 14 | 13 | -7 | 34 | -1
O=C(C(Cc1ccccc1)n1cccc1)N1CCCCC1 (configuration not stated) | -12 | 16 | -7 | -11 | -3 | -2 | x | x | x | x
COC(=O)[C@@]1(Cc2ccc(F)cc2)[C@H]2c3cc(C(=O)N4CCCC4)n(CCF)c3C[C@H]2CN1C(=O)c1ccccc1 | -2 | x | x | x | x | 7 | x | x | x | x
O=C(CNC(=O)c1ccc(Br)cc1)NCC(=O)OCC(=O)c1ccccc1 | 12 | 12 | -13 | -23 | -15 | 2 | x | x | x | x
O=[N+]([O-])c1ccc(Cl)cc1CNc1ccc(F)c(F)c1 | 6 | 21 | 38 | -11 | -13 | -1 | 1 | -4 | x | x
N#C/C(=C\Nc1ccc2c(c1)OCCO2)c1nc2ccccc2[nH]1 | 12 | 91* | 28 | -10 | -29 | 7 | 12 | -11 | 74* | 10
Cc1nc(-c2coc3cc(O)c(C)cc3c2=O)cs1 | 13 | 86* | 33 | -5 | -8 | -2 | 28 | -14 | 89* | -3
Cc1ccc(N2CC(C(=O)NCc3ccco3)CC2=O)cc1Cl (configuration not stated) | -18 | 23 | -24 | -14 | -2 | 1 | x | x | x | x
O=c1oc(CCCO)cc2ccc(C#Cc3ccsc3)cc12 | 12 | 42* | 55* | 10 | x | 13 | 20 | 10 | 34 | 1
